The values that follow come from ChEMBL document CHEMBL1154674, “Synthesis and evaluation of three 18F-labeled aminophenylbenzothiazoles as amyloid imaging agents” (J Med Chem, 2009).

Molecules are shown by their SMILES.

What all share (type): ADME, organism-based, Macaca mulatta
Series [1] can be described thus: Drug level in normal rhesus monkey frontal cortex assessed as standard uptake value at 96.3 MBq, iv after 3.5 mins by microPET. Particulars: in vivo.
Series [2] can be described thus: Drug level in normal rhesus monkey cerebellum assessed as standard uptake value at 96.3 MBq, iv after 6 mins by microPET. The conditions noted are these: in vivo, 0.1 h. In short, it runs like this: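 Single normal rhesus monkey; each tracer given iv via the vena saphena, with 1 day between tracer injections. Dynamic μPET ran 180 min (5×60 s, 5×120 s, 9×300 s, 12×600 s). Images were reconstructed by filtered back projection with a RAMP filter. Regional time-activity curves were expressed as SUV.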

The nature of series [3]: Drug level in normal rhesus monkey frontal cortex assessed as standard uptake value at 96.3 MBq, iv after 14 mins by microPET. Particulars: in vivo.
A short description of series [4]: Drug level in normal rhesus monkey parietal cortex assessed as standard uptake value at 81.2 MBq, iv after 32.5 mins by microPET. Particulars: in vivo.
Series [5] can be described thus: Drug level in normal rhesus monkey cerebellum assessed as standard uptake value at 81.2 MBq, iv after 85 mins by microPET. The conditions noted are these: in vivo. A digest of the protocol: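 One normal rhesus monkey, each tracer given iv via the vena saphena (81.2, 96.3 or 109.4 MBq), with 1 day between tracer injections. Dynamic brain μPET over 180 min used frames of 5 × 60 s, 5 × 120 s, 9 × 300 s and 12 × 600 s. Images were reconstructed by filtered back projection with a RAMP filter. Regional time-activity curves were expressed as SUV.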

Series [6] in a line: Drug level in normal rhesus monkey thalamus assessed as standard uptake value at 81.2 MBq, iv after 37.5 mins by microPET. The conditions noted are these: in vivo, 0.625 h.
Series [7] in a line: Drug level in normal rhesus monkey parietal cortex assessed as standard uptake value at 152.9 MBq, iv after 22.5 mins by microPET. Particulars: in vivo, 0.375 h.
Series [8] in a line: Drug level in normal rhesus monkey cerebellum assessed as standard uptake value at 109.4 MBq, iv after 47.5 mins by microPET. Particulars: in vivo. In short, it runs like this: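 One normal rhesus monkey received each tracer via the vena saphena, with 1 day between injections. Dynamic μPET ran 180 min for 18F tracers (5×60 s, 5×120 s, 9×300 s, 12×600 s) and 90 min for the 11C tracer (5×60 s, 5×120 s, 9×300 s, 3×600 s). Filtered back-projection reconstruction (RAMP filter) was used. Time-activity curves were drawn to give regional SUV.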

Series [9] in a line: Drug level in normal rhesus monkey thalamus assessed as standard uptake value at 109.4 MBq, iv after 9.5 mins by microPET. The conditions noted are these: in vivo.

For `CN(C)c1ccc2nc(-c3ccc([18F])cc3)sc2c1`, the SUV in [1] worked out at 1.39; in [2] it was 1.72; in series [3] it was 2.19.

With `CNc1ccc2nc(-c3ccc([18F])cc3)sc2c1`, the SUV in [4] came out at 4.094; in series [5] it was 1.864; in series [6], 5.69.

For `[11CH3]Nc1ccc(-c2nc3ccc(O)cc3s2)cc1` [PITTSBURGH COMPOUND B], the SUV in series [7] stood at 1.453.

Consider `Nc1ccc2nc(-c3ccc([18F])cc3)sc2c1`, for which the SUV was found to be 3.54 in [8] and 5.36 in series [9].
